Rows were chosen to be rich in hits. Some 3% of all compounds tested hit in one or more screens of this group.
PGC1a acetyl inh – PGC1a acetylation modulation, inhibitor mode; U2OS PGC1a acetylation, AlphaScreen anti-acetyl-lysine; with virally co-expressed GCN5 acetyltransferase; inhibition, % at 15.6 µM; 350,000 tested, 0.17% active; AID 651687;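 active means every replicate shows inhibition of at least 40%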;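 further: 0% = neutral control wells and 100% = positive control wells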
S100A4 inh HTS – inhibitors of human S100A4 binding to myosin IIA peptide; S100A4/TAMRA-MyoIIA peptide fluorescence polarization; inhibition, % at 10.7 µM; P26447; 360,000 tested, 0.14% active;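 active means mean inhibition of at least 70% across replicates, with every replicate also reaching that level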
Target sequence (P26447 whole entry, looked up): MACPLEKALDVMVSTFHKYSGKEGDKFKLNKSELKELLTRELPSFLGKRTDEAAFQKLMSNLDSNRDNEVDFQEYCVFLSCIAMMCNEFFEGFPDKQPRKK
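Material: S100A4 monomer protein | Medium: HEPES pH 7.2 with CaCl2, KCl, NaCl, DTT, Triton | Reagent: Labelled myosin peptide probe, 5 nM | Doses: One dose per compound | Times: 5 min incubation before reading | Benchmarks: Neutral control DMSO, positive control TFP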
C2C12 statin – protects C2C12 myotubes from simvastatin toxicity; ATP luminescence, 48 h; scaled: DMSO 0, geranylgeraniol control 100; rescue of ATP level, % at 7.49 µM; 330,000 tested, 0.78% active;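 active means mean ATP rescue above about 67%, or every replicate alone reaching that limit, limit read from the data, passing the limit was not always enough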;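 further: myotubes were challenged with 10 µM simvastatin during compound exposure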
Ecoli rRNA inh – inhibitors of bacterial rRNA selective over humanized ribosomes; 350,000 tested, 1.6% active; GFP signal change (wild-type ribosome), % (test concentration not listed); AID 720706; E. coli WT GFP vs humanized-ribosome RFP mutants, fluorescence, 24 h; active compounds read low; DMSO median 0, no signal -100;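 active means significant combined selectivity score with lowered wild-type GFP, culture density cut under 30%, mutant RFP and density less affected; inactive means any of these conditions unmet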
Cneo AK release – Cryptococcus neoformans lysis via adenylate kinase release; C. neoformans lysis, adenylate kinase release luminescence, 4 h; normalised: neutral wells 0, clomiphene wells 100; 360,000 tested, 0.2% active; lysis activity, % at 15 µM;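 active means mean lysis activity across replicates of at least 80%, whatever share of replicates individually reach that level; inactive means mean lysis activity below 80%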
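Material: C. neoformans cells | Amount: Yeast cell density of 5 × 10^6 cells/mL | Medium: Fresh YPD growth medium | Dosing: Single dose | Times: Static 4 h at 37 °C with compound, 1 h detection | Detection: AK luminescence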
SIRT5 inh – blocks human SIRT5 desuccinylation of peptide; Q9NXA8; 330,000 tested, 1.1% active; AID 652115; Purified SirT5, succinyl-peptide AMC, trypsin-coupled fluorescence; inhibition, % at 15 µM; in the data active means inhibition above about 15%
Target sequence (Q9NXA8 whole entry, looked up): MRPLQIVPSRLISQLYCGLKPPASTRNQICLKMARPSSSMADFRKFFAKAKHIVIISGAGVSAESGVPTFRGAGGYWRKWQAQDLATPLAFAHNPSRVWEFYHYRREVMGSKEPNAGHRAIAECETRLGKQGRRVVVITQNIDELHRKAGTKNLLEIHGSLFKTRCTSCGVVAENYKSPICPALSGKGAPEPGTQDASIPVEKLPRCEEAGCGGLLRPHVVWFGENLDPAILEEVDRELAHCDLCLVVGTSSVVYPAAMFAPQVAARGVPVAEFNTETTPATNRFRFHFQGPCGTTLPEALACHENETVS
Numbers without * were called inactive.

What do the screens show for `C=CCNC(=O)CNS(=O)(=O)c1ccc(F)cc1`?
PGC1a acetyl inh: -12; S100A4 inh HTS: 2; C2C12 statin: 6; Cneo AK release: 2; SIRT5 inh: 18*

How did C[C@H]1CN([C@@H](C)CO)C(=O)c2cc(NS(=O)(=O)c3cccs3)ccc2O[C@@H]1CN(C)Cc1ccc(Cl)c(Cl)c1 do in these assays?
PGC1a acetyl inh: -10; S100A4 inh HTS: 4; C2C12 statin: -38; Ecoli rRNA inh: -9; Cneo AK release: -2

How did CC(C)N1CCC(N2CCN(Cc3cc(F)ccc3-n3cccn3)CC2CCO)CC1 (centres undefined) do in these assays?
PGC1a acetyl inh: 1; S100A4 inh HTS: -15; Ecoli rRNA inh: 14; SIRT5 inh: -3

Results for C[C@H]1CN([C@@H](C)CO)C(=O)Cc2cc(NC(=O)Nc3cccc4ccccc34)ccc2O[C@H]1CN(C)Cc1ccc(Oc2ccccc2)cc1 ?
PGC1a acetyl inh: -4; S100A4 inh HTS: -5; C2C12 statin: 22; Ecoli rRNA inh: 4; Cneo AK release: 3; SIRT5 inh: -5

What do the screens show for `CC(C)NC(=O)N(C)C[C@@H]1OCCCC[C@@H](C)Oc2ccc(NS(=O)(=O)c3ccc(F)cc3)cc2C(=O)N([C@@H](C)CO)C[C@H]1C`?
PGC1a acetyl inh: -1; S100A4 inh HTS: 2; Ecoli rRNA inh: -5; Cneo AK release: -1; SIRT5 inh: -6

How did CCC(CC)NC(=O)Nc1ccccc1C(F)(F)F do in these assays?
PGC1a acetyl inh: -6; S100A4 inh HTS: 5; Ecoli rRNA inh: 5; Cneo AK release: 0; SIRT5 inh: 1

How did Cc1ccc(C(=O)NC(=S)Nc2ccccc2C(F)(F)F)cc1C do in these assays?
PGC1a acetyl inh: 5; C2C12 statin: 93*; Cneo AK release: -1

Results for Cc1cccc(-c2noc(CN(C)C(=O)c3ccoc3C)n2)c1 ?
S100A4 inh HTS: 8; C2C12 statin: -8; Ecoli rRNA inh: -3; Cneo AK release: 0; SIRT5 inh: -7

What do the screens show for `O=C(NC(=S)NC1CCCC1)c1ccccc1`?
S100A4 inh HTS: -1; C2C12 statin: 2; Ecoli rRNA inh: -26*; Cneo AK release: 23; SIRT5 inh: -1

How did COC(=O)c1ccc(CNC(=O)COC(=O)CNS(=O)(=O)c2ccc(C)cc2)cc1 do in these assays?
PGC1a acetyl inh: 7; S100A4 inh HTS: -3; C2C12 statin: -7; Ecoli rRNA inh: 17; Cneo AK release: -2

Results for O=C1c2ccccc2C(c2nnnn2Cc2ccccc2)N1Cc1ccc(F)cc1 (centres undefined) ?
S100A4 inh HTS: 10; Ecoli rRNA inh: -13; SIRT5 inh: -2

What do the screens show for `Cc1noc(C)c1S(=O)(=O)Nc1ccc2c(c1)C(=O)N([C@@H](C)CO)C[C@H](C)[C@@H](CN(C)Cc1ccc3c(c1)OCO3)OCCCC[C@@H](C)O2`?
PGC1a acetyl inh: 7; S100A4 inh HTS: 4; Ecoli rRNA inh: 5; Cneo AK release: 101*; SIRT5 inh: 0

Results for CCOc1ccc(N2CC(C(=O)NNC(=O)c3ccc(Br)cc3)CC2=O)cc1 (centres undefined) ?
PGC1a acetyl inh: -3; S100A4 inh HTS: 73*; C2C12 statin: -2; Ecoli rRNA inh: 12; Cneo AK release: 5; SIRT5 inh: 1

What do the screens show for `Cc1c(NS(=O)(=O)c2ccc(Br)cc2)c(=O)n(-c2ccccc2)n1C`?
S100A4 inh HTS: 1; C2C12 statin: 14; Ecoli rRNA inh: 0; Cneo AK release: -1; SIRT5 inh: -1

How did C[C@H]1CN([C@@H](C)CO)C(=O)c2cc(C#Cc3cccnc3)cnc2O[C@H]1CN(C)Cc1ccccc1 do in these assays?
PGC1a acetyl inh: 2; S100A4 inh HTS: 10; C2C12 statin: 26; Ecoli rRNA inh: 0; Cneo AK release: 37; SIRT5 inh: 6

How did C[C@@H]1CN([C@H](C)CO)C(=O)c2cc(NC(=O)Nc3ccccc3)ccc2O[C@@H](C)CCCCO[C@@H]1CN(C)Cc1ccc(C(F)(F)F)cc1 do in these assays?
PGC1a acetyl inh: 9; Ecoli rRNA inh: 0; Cneo AK release: -1

How did Cc1ccc(NC(=O)C[C@H]2CC[C@H]3[C@@H](COc4ccc(NC(=O)C5CCCCC5)cc4C(=O)N3C)O2)cc1 do in these assays?
Ecoli rRNA inh: 0

Results for CCOc1ccccc1OCCCCCc1c(C)n[nH]c1C ?
PGC1a acetyl inh: -19; C2C12 statin: 6; Cneo AK release: 4

What do the screens show for `CCC(=O)Nc1ccc2c(c1)C(=O)N(C)[C@H]1CC[C@@H](CC(=O)Nc3cccc(OC)c3)O[C@@H]1CO2`?
PGC1a acetyl inh: 3; S100A4 inh HTS: -2; C2C12 statin: 26; Ecoli rRNA inh: -2; Cneo AK release: 6; SIRT5 inh: -2

Results for CCCNC(=O)c1ccc(N2CCC3(CC2)CC(c2cccc(Br)c2)=NO3)c(NC(=O)c2cccc(OC)c2)c1 ?
PGC1a acetyl inh: -7; S100A4 inh HTS: 0; C2C12 statin: 142*; Ecoli rRNA inh: 7; Cneo AK release: -1; SIRT5 inh: 10

What do the screens show for `COc1ccccc1Cn1c(=S)[nH]c2ccccc2c1=O`?
PGC1a acetyl inh: -10; S100A4 inh HTS: -1; C2C12 statin: -3; Ecoli rRNA inh: -28*; Cneo AK release: 0; SIRT5 inh: -4

Results for O=S(=O)(NCC1CCCO1)c1ccc(-c2ccc(Cl)cc2)cc1 (centres undefined) ?
PGC1a acetyl inh: -2; S100A4 inh HTS: 1; Ecoli rRNA inh: -25*

How did COC(=O)COc1c(/C=C\c2nc(O)c([N+](=O)[O-])c(=O)[nH]2)cccc1OC do in these assays?
PGC1a acetyl inh: 55*; S100A4 inh HTS: -1; C2C12 statin: 6; Ecoli rRNA inh: 6; Cneo AK release: 3; SIRT5 inh: 0

Results for COCCCNC(=O)N1c2ccccc2Sc2ccccc21 ?
PGC1a acetyl inh: 0; S100A4 inh HTS: -8; C2C12 statin: 11; Ecoli rRNA inh: -4; Cneo AK release: -2; SIRT5 inh: -2

What do the screens show for `O=C(OCCc1cc2ccccc2c(=O)o1)c1ccc(F)cc1`?
PGC1a acetyl inh: 19; S100A4 inh HTS: -10; C2C12 statin: 3; Ecoli rRNA inh: -18; Cneo AK release: 0; SIRT5 inh: 33*

Results for COc1cccc(/C=N/NC(=O)c2cc(-c3cccn3C)n[nH]2)c1O ?
S100A4 inh HTS: -5; Ecoli rRNA inh: -36*; SIRT5 inh: 1

Results for Cc1ccc(NC(=S)Nc2cc(-c3ccccc3)[nH]n2)cc1Cl ?
S100A4 inh HTS: 1; C2C12 statin: -6; Ecoli rRNA inh: -20*; Cneo AK release: 2; SIRT5 inh: -1

Results for CC(C)C(=O)N(c1ccc2oc(=O)sc2c1)S(=O)(=O)c1ccccc1 ?
PGC1a acetyl inh: -5; S100A4 inh HTS: 1; C2C12 statin: 106*; Ecoli rRNA inh: 18; Cneo AK release: 4; SIRT5 inh: -2

Results for Cc1noc(C)c1NC(=O)N(C)C[C@H]1Oc2c(NC(=O)CCCCCC(=O)Nc3ccccc3N)cccc2C(=O)N([C@@H](C)CO)C[C@H]1C ?
PGC1a acetyl inh: -6; S100A4 inh HTS: 76*; Ecoli rRNA inh: 3; SIRT5 inh: 3

Source: PubChem BioAssay
